TRPC6 inh: mouse TRPC6 channel inhibitors, primary screen, cell-based, HEK293, membrane potential dye. B-score at 10 µM. AID 2553, 2010. 1.1% of 310,000 active. ACh-evoked depolarization; stronger effect = lower value;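 active = B-score under library mean minus 3 SD, initial fluorescence not abnormally high, positive integrated signal ratio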;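 note: B-score derived from integrated fluorescence ratio over the kinetic read; more negative B-score means stronger inhibition of depolarization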
TRPC4 inh: inhibitors of mouse TRPC4 channel, primary screen, Fluo4 calcium, HEK293 TRPC4beta/mu-opioid cells; Short transient receptor potential channel 4 (Mus musculus), Q9QUQ5; DAMGO-evoked Fluo4 calcium flux; stronger effect = lower value; B-score at 10 µM; 0.39% of 300,000 active; AID 2247, 2010;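 active = B-score over 3 SD under the library average, no early fluorescence shift, positive overall ratio signal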
Target sequence (Q9QUQ5 whole entry, looked up): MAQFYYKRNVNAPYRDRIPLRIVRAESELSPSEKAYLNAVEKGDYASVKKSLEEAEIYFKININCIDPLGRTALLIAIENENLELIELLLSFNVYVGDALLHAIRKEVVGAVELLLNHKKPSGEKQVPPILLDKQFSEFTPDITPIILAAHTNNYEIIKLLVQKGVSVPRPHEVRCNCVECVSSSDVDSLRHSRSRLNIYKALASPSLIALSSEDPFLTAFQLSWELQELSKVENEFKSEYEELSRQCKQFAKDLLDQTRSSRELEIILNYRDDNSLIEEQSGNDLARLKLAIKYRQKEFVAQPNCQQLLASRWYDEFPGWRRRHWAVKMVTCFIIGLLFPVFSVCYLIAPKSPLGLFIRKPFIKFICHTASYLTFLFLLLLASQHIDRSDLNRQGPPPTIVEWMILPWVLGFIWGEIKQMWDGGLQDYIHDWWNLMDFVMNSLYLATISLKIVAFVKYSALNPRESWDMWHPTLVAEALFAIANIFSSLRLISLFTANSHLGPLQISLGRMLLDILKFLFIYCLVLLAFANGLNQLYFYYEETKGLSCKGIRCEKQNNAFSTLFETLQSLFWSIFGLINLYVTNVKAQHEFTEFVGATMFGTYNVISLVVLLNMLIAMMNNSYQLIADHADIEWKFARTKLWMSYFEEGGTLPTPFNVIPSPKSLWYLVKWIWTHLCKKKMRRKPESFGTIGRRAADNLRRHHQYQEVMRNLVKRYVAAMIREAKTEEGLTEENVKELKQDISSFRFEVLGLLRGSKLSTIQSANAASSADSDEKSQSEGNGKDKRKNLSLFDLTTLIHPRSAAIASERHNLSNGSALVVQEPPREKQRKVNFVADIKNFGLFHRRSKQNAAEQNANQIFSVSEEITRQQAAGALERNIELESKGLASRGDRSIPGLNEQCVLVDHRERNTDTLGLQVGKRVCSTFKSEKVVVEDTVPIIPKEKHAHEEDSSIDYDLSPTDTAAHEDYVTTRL
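test system = HEK293 cells with stable TRPC4beta plus mu-opioid receptor expression | detection = Fluo4 Ca2+ flux fluorescence | read-out = integrated fluorescence ratio relative to baseline, converted to per-well B score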
TRPC6 activator: mouse TRPC6 channel activators, primary screen, cell-based, HEK293, membrane potential dye; HEK293-TRPC6 membrane potential dye fluorescence; stronger effect = higher value; B-score at 10 µM; 0.13% of 310,000 active;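 active = B-score of the integrated fluorescence ratio above library mean plus 3 SD, and starting fluorescence ratio within library mean plus 5 SD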;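 note: higher score means more depolarization so channel activation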
TRPC4 potent: positive allosteric modulators of TRPC4, primary screen, cell-based, mouse TRPC4beta, HEK293 mu-opioid, Fluo-4 calcium; DAMGO EC20, Fluo-4 Ca2+ flux; stronger effect = higher value; B-score at 10 µM; 0.42% of 310,000 active; AID 2227, 2009;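 active = B-score of calcium response area above 5 SD of library B-scores, with initial fluorescence ratio within 5 SD of library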;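 note: B-score of integrated fluorescence ratio over time as area under calcium response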
TRPC4 agonist: activators of mouse TRPC4 channel, primary screen, Fluo4 calcium, HEK293 TRPC4beta/mu-opioid cells. Fluo4 calcium fluorescence; stronger effect = higher value. B-score at 10 µM. 0.49% of 310,000 active;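 active = B-score above 5 SD of library B-scores, and initial fluorescence ratio not above library mean plus 5 SD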;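 note: positive B-score marks a calcium rise read as TRPC4 activation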
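Material: TRPC4beta and mu-opioid receptor HEK293 stable cells | Incubation: 45 min room-temperature Fluo4 loading, 110 s read | Detection: Kinetic Fluo4 calcium fluorescence | Measure: Integrated baseline-normalised fluorescence ratio, converted to per-well B score | Benchmarks: Low control buffer alone, high control maximal DAMGO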
TRPC4 sel inh 2: mouse TRPC4 off-target activity of TRPC6 inhibitors, second screen; shares compounds with TRPC6 inh; HEK293 TRPC4/MOR, membrane potential dye fluorescence; channel activated by saturating DAMGO dose; inhibition, % at 10 µM; 42% of 920 active;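 active = compounds whose fluorescence signal differed from control wells by over 3 SD, either direction, in both duplicate plates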
TRPC4 spec: mouse TRPC4 modulation by TRPC6 hits, confirmation, selectivity assay for TRPC6 inhibitor project, cell-based, HEK293 TRPC4/mu-opioid, membrane potential dye | activity change, negative = inhibition, % at 10 µM | shares compounds with TRPC6 inh | 61% of 920 active | membrane potential fluorescence | AID 2777, 2010;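 active = rise or fall in signal beyond 3 SD of buffer-only wells in both replicate plates, either sign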;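 note: integrated kinetic ratio of fluorescence range over baseline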
HEK293 MPD ctr 2-1: nonspecific membrane potential effects, parental HEK293, confirmation, counter-screen for TRPC6 inhibitor project, cell-based, second counter screen | signal change vs control, % at 10 µM | 31% of 920 active | parental HEK293 membrane potential dye fluorescence; maximal acetylcholine challenge after compound addition | AID 2779, 2010 | shares compounds with TRPC6 inh;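 active = membrane potential signal moving either way by over 3 SD of the maximum-effect control, in both duplicate plates, meaning non-specific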
HEK293 MPD ctr-1: membrane potential modulation in parental HEK293, confirmation, counter-screen for TRPC6 inhibitor project, cell-based. 60% of 920 active. AID 2780, 2010. shares compounds with TRPC6 inh. parental HEK293 membrane potential dye fluorescence. membrane potential signal change, % at 10 µM;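 active = membrane potential signal shifting up or down by more than 3 SD of buffer-only wells, on both duplicate plates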
HEK293 MPD ctr-2: parental HEK293 membrane potential modulation, confirmation, counter-screen for TRPC6 modulator project, cell-based. shares compounds with TRPC6 inh. membrane potential dye fluorescence. 51% of 2,400 active. membrane potential signal change, % at 10 µM;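 active = membrane potential signal moves up or down beyond 5 SD from buffer-only wells, on both duplicate plates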
HEK293 MPD ctr 2-2: second counter-screen for TRPC6 modulators: effect in parental HEK293 cells | inhibition, % at 10 µM | shares compounds with TRPC6 inh | 14% of 2,400 active | membrane potential dye fluorescence; after compound, maximal acetylcholine stimulation;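 active = membrane potential signal drops by more than 5 SD from the mean control signal, in both duplicate plates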;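 note: plate controls were acetylcholine ECmax control wells for no effect and buffer only wells for full effect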
TRPC4 ctr mod: TRPC4 modulation by TRPC6 hit compounds, confirmation, selectivity assay for TRPC6 modulator project, cell-based, HEK293 TRPC4/mu-opioid, membrane potential dye, mouse; shares compounds with TRPC6 inh; membrane potential fluorescence; percent change from control (negative = decrease, positive = increase), % at 10 µM; 69% of 2,400 active; AID 488927, 2010;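 active = membrane potential signal moved up or down beyond 5 SD of buffer control wells, in both duplicate plates, actives on both sides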;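 note: plate controls were assay buffer wells for no effect and DAMGO maximal-effect wells for full effect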
TRPC4/MOR inh 2: second check of whether TRPC6 modulators also affect mouse TRPC4; AID 488928; HEK293 TRPC4/mu-opioid, membrane potential dye fluorescence; stimulated with maximal-effect DAMGO; shares compounds with TRPC6 inh; 55% of 2,400 active; inhibition, % at 10 µM;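 active = drop in membrane potential signal beyond 5 SD of the control wells in both duplicate plates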;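 note: TRPC4 counter screen for TRPC6 hits run under conditions tuned for TRPC6 not TRPC4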
TRPC6 inh conf: mouse TRPC6 channel inhibitors, confirmation, HEK293 cells, membrane potential dye, duplicate; shares compounds with TRPC6 inh; AID 488960, 2010; 43% of 3,300 active; inhibition, % at 10 µM; ACh-evoked depolarization;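 active = fluorescence ratio falls more than 5 SD below the full-stimulation control mean, in both duplicate runs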;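 note: integrated fluorescence ratio of peak minus minimum over baseline after agonist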
TRPC6 act confirm: mouse TRPC6 channel activators, confirmation, HEK293 cells, membrane potential dye, duplicate; shares compounds with TRPC6 inh; 11% of 2,800 active; activation, % at 10 µM; HEK293-TRPC6 membrane potential dye fluorescence, FDSS; AID 488961, 2010;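 active = ratio signal rise beyond 5 SD above unstimulated control wells' mean, seen in both duplicate runs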;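 note: plate controls were buffer EC0 wells for no effect and acetylcholine ECmax response for full effect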
Numbers without * were called inactive; i = inactive; nt = not tested or not shown. This is a sample that favours compounds with a hit; in the whole collection about 2.3% have one here.

SMILES | TRPC6 inh | TRPC4 inh | TRPC6 activator | TRPC4 potent | TRPC4 agonist | HEK293 MPD ctr-2 | HEK293 MPD ctr 2-2 | TRPC4 ctr mod | TRPC4/MOR inh 2 | TRPC6 inh conf | TRPC6 act confirm | others
COc1ccc(C(=O)NC2CCN(CC(=O)Nc3c(C)cccc3C)CC2)cc1OC | i | i | i | i | i | nt | nt | nt | nt | nt | nt
COc1ccc(-c2cc(=O)oc3c(C)c(OCC(=O)NCCCn4ccnc4)ccc23)cc1 | i | i | i | i | i | nt | nt | nt | nt | nt | nt
O=C1/C(=C\c2ccc(C(F)(F)F)cc2)CSc2sccc21 | -5* | i | i | i | i | i | i | 8.5%* | i | i | i
O=C(OCC(=O)N1CCOCC1)c1ccc(Br)cc1 | i | i | i | i | i | nt | nt | nt | nt | nt | nt
CCCSc1ccc([C@H]2N[C@@](C)(C(=O)OC)[C@H]3C(=O)N(C)C(=O)[C@@H]23)cc1OC | i | i | i | i | i | nt | nt | nt | nt | nt | nt
CC(=O)c1c(C)cc(C)c(CSc2ccccn2)c1C | i | i | i | i | i | nt | nt | nt | nt | nt | nt
COc1cc(NC(=O)CSCC(=O)Nc2cccc(C(F)(F)F)c2)c(Cl)cc1Cl | -7.3* | i | i | i | i | nt | nt | nt | nt | i | i | TRPC4 sel inh 2=i;TRPC4 spec=i;HEK293 MPD ctr 2-1=i;HEK293 MPD ctr-1=i
CCN(CC)CCNC(=O)c1ccc(NC(=O)c2cccc(S(=O)(=O)Nc3ccc(C)cc3)c2)cc1 | -9.7* | i | i | i | i | nt | nt | nt | nt | 56%* | i | TRPC4 sel inh 2=i;TRPC4 spec=i;HEK293 MPD ctr 2-1=41%*;HEK293 MPD ctr-1=i
COc1ccc(NC(=O)C2C3C=CC4(O3)C2C(=O)N(CCCN2CCCC(C)C2)C4C(=O)NC2CCCCC2)cc1 (stereo not given) | i | i | i | i | i | nt | nt | nt | nt | nt | nt
Cc1c(O)c(CN2CCCCC2)cc2c3c(c(=O)oc12)CCC3 | -10* | i | i | i | i | -243%* | i | -39%* | i | 44%* | i
CCC(C(=O)NC1CCCC1)n1nc(C)n2c(cc3occc32)c1=O (stereo not given) | i | i | i | i | i | nt | nt | nt | nt | nt | nt
CCCn1c(=N)c(C(=O)NCc2ccc3c(c2)OCO3)cc2c(=O)n3cccc(C)c3nc21 | i | i | i | i | i | nt | nt | nt | nt | nt | nt
CCCCN(C)CCCNC(=O)c1cn(C)c2ccc(S(=O)(=O)N(C)C3CCCCC3)cc2c1=O | i | i | i | i | i | nt | nt | nt | nt | nt | nt
Cn1c2ccccc2c2nnc(N/N=C/c3ccc(O)cc3)nc21 | i | i | i | i | i | nt | nt | nt | nt | nt | nt
Cc1cc(NCc2ccco2)n2ncnc2n1 | i | i | i | i | i | nt | nt | nt | nt | nt | nt
CCC(C)Nc1nc(-c2ccccn2)nc2ccccc12 (stereo not given) | -5.2* | i | i | i | i | -274%* | i | -40%* | 53%* | i | i
Oc1ccccc1C(=S)N1CCN(C(=S)c2ccccc2O)CC1 | i | i | i | i | i | nt | nt | nt | nt | nt | nt
O=[N+]([O-])c1cc(C(F)(F)F)ccc1NC1CCN(Cc2ccccc2)CC1 | i | i | i | i | i | nt | nt | nt | nt | nt | nt
OCCCCCN=c1cc(-c2ccccc2)oc2ccc(Cl)cc12 | -8* | i | i | i | i | nt | nt | nt | nt | 74%* | i | TRPC4 sel inh 2=57%*;TRPC4 spec=-26%*;HEK293 MPD ctr 2-1=31%*;HEK293 MPD ctr-1=-432%*
COc1ccc(NC(=S)NNc2ccc([N+](=O)[O-])cc2S(=O)(=O)Nc2ccc(C)cc2C)cc1 | -6.8* | i | i | i | i | nt | nt | nt | nt | i | i | TRPC4 sel inh 2=i;TRPC4 spec=i;HEK293 MPD ctr 2-1=i;HEK293 MPD ctr-1=i
Cc1cc(C)c2nc(N(CCCN(C)C)C(=O)c3ccc4c(c3)OCCO4)sc2c1 | -8.2* | i | i | i | i | nt | nt | nt | nt | i | i | TRPC4 sel inh 2=i;TRPC4 spec=i;HEK293 MPD ctr 2-1=i;HEK293 MPD ctr-1=0.4%*
Cc1cc(/C=C2\SC(=S)NC2=O)c(C)n1-c1ccc(O)cc1 | i | i | 27* | i | i | 450%* | i | 70%* | i | i | 126%*
COc1ccc(CN(C(=O)CN2C(=O)COc3ccccc32)C2CCCC2)c(OC)c1 | i | i | 12* | i | i | 319%* | i | i | i | i | i
C=CCn1c(/N=C/c2ccc(N(C)C)cc2)nc2ccccc21 | -6.6* | i | 22* | 10* | 86* | 890%* | i | 68%* | 76%* | 82%* | 262%*
CCOc1ccccc1NC(=O)C(NCC1CCCCC1)c1ccccc1 (stereo not given) | i | i | i | i | i | nt | nt | nt | nt | nt | nt
O=C(CCn1c(=O)oc2ccc(Cl)cc21)NCCCN1CCOCC1 | i | i | i | i | i | nt | nt | nt | nt | nt | nt
